# Assay results gathered from unrelated publications.
# Each line is one published result; the experiments were not run side by side.
# BRAF: Serine/threonine-protein kinase B-raf (BRAF, Homo sapiens, UniProt P15056)
# BRAF V600E: Serine/threonine-protein kinase B-raf (BRAF, Homo sapiens, UniProt P15056, V600E)
Structure (SMILES),target,assay,conditions,quantity,result
CO[C@@H]1[C@H](N(C)C(=O)c2ccccc2)C[C@H]2O[C@]1(C)n1c3ccccc3c3c4c(c5c6ccccc6n2c5c31)C(=O)NC4,BRAF,"enzyme activity, inhibitor",1 µM,inhibition,6%
Cc1cc2c(C(N)=O)c(N)n(-c3c(C)ccc(O)c3C)c2nc1C,BRAF V600E,"binding, competition with immobilised ligand",1 µM,remaining binding,0.75%
Cc1ccc(NC(=O)c2ccnc(C(F)(F)F)c2)cc1-c1cc(OCCO)nc(N2CCOCC2)c1,BRAF,"binding, competition with immobilised ligand",1 µM,remaining binding,0.4%
N#Cc1ccc(NC(=O)Nc2ccccc2)cc1,BRAF V600E,"cell-free assay, competition with immobilised ligand",25 µM,remaining binding,100%
CN1CCN(C(=O)c2ccc(NC(=O)Nc3ccc(N(C)c4ccnc(Nc5ccc(CS(C)(=O)=O)cc5)n4)cc3)cc2)CC1,BRAF V600E,binding,1 µM,remaining binding,85%
C=CC(=O)N1CCC([C@@H]2CCNc3c(C(N)=O)c(-c4ccc(Oc5ccccc5)cc4)nn32)CC1,BRAF V600E,"enzyme activity, inhibitor",1 µM,inhibition,0%
COc1ccc2oc(-c3ccc4nc(N)oc4c3)c/c(=N\c3ccccc3NC(=O)CCN)c2c1,BRAF V600E,cell-free assay,1 µM,remaining signal,100%
C1=C/COCc2cc(ccc2OCCN2CCCC2)Nc2nccc(n2)-c2cccc(c2)COC/1,BRAF,binding,0.1 µM,remaining binding,94%
C=CC(=O)N1CCC[C@@H](n2nc(-c3ccc(Oc4ccccc4)cc3)c3c(N)ncnc32)C1,BRAF,"enzyme activity, inhibitor",1 µM,inhibition,51%
COc1ccc2[nH]c3c4[nH]c5ccc(OC)cc5c4c4c(c3c2c1)C(=O)NC4=O,BRAF,"binding, competition with immobilised ligand",1 µM,remaining binding,86%
Cc1cc(O)c(-c2ccc([C@@H](C)CN(C)C)cc2)c2c1[nH]c(=O)c1sccc12,BRAF V600E,"cell-free assay, inhibitor","0.1 µM, lysate",inhibition,-5.15%
CCCCC(=O)Nc1ccc(-c2ccc3ncn(CCC)c(=O)c3c2)cn1,BRAF V600E,"binding, competition with immobilised ligand",0.5 µM,remaining binding,95%
CC#CC(=O)N1CCC[C@H]1c1nc(-c2ccc(C(=O)Nc3ccccn3)cc2)c2c(N)nccn12,BRAF V600E,"enzyme activity, inhibitor",1 µM,inhibition,44%
C[C@H]1CC[C@H](n2c3cnccc3c3cnc(Nc4ccc5c(n4)CCN(C(=O)CO)C5)nc32)CC1,BRAF V600E,cell-free assay,1 µM,remaining signal,82%
